MEKK3 PB1 HTS = raises or lowers MEK5 binding to the human MEKK3 PB1 domain | Q99759 | bead-based flow cytometry, Alexa488-MEK5 binding to MEKK3; actives lie on both sides; 0 = blocked by unlabeled MEK5, 100 = vehicle | binding response (% of control), % at 10 µM | hit rate 1.4% among 290,000 | AID 1529;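 active = binding response more than 3 SD above or below the average of its plate-row segment, actives on both sides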;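 note: Alexa488 bead fluorescence after subtracting the streptavidin-only scavenger bead signal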
MEKK2 WT-MEK5 = raises or lowers MEK5 binding to wildtype human MEKK2 PB1 domain; AID 1531; binding response (% of control), % at 10 µM; hit rate 1.1% among 290,000; bead flow cytometry, Alexa488-MEK5 binding to MEKK2 WT; actives lie on both sides; Q9Y2U5; in the data active = binding response below about 67% or above about 130%
Apaf1 inhib = blocks human Apaf-1 apoptosome activity | hit rate 0.71% among 330,000 | reconstituted apoptosome caspase-3 activity, DEVD-Rh110 fluorescence | O14727 | inhibition, % at 20 µM; active = inhibition of at least 40% at 20 µM;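 note: plate controls were DMSO wells for no effect and DEVD-CHO caspase inhibitor wells for full effect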
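Assay system – apoptosome proteins · Medium – Hepes buffer, pH 7.5 · Also added – cytochrome c with DEVD-Rh110 · Timing – 30 min compound preincubation, 50 min activation, room temperature · Detection – Rh110 fluorescence, excitation 480 nm, emission 540 nm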
Pemphigus Ab inh = human desmoglein-3 autoantibody binding inhibition; DSG3-coupled beads, scFv-anti-DSG3-GFP binding, flow cytometry; hits give low values; binding (percent of control), % at 10 µM; hit rate 0.48% among 310,000;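 active = binding more than 3 SD below its plate's average and above zero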;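 note: hits lower antibody fragment binding to DSG3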
UBC13 polyUb = inhibitors of human UBC13 polyubiquitin chain formation. inhibition, % at 20 µM. TR-FRET. P61088. hit rate 0.47% among 330,000; in the data active = inhibition above about 45%, passing the limit was not always enough
MEKK2mut PB1 HTS = signal of MEK5 binding to mutant human MEKK2 PB1 domain; AID 1530; bead flow cytometry, Alexa488-MEK5 binding to MEKK2 mutant; percent response, % at 10 µM; hit rate 0.35% among 290,000; in the data active = percent response above about 24%, passing the limit was not always enough
MEKK2wt confirm = raises or lowers MEK5 binding to wildtype human MEKK2, retest; shares compounds with MEKK3 PB1 HTS; bead flow cytometry, Alexa488-MEK5 binding to MEKK2 WT; actives lie on both sides; binding response (% of control), % at 10 µM; hit rate 2.4% among 5,900; in the data active = binding response below about 16% or above about 210%; inactive = in between
MEKK2mut-MEK5 = signal of MEK5 binding to mutant human MEKK2, retest | percent response, % at 10 µM | bead flow cytometry, Alexa488-MEK5 binding to MEKK2 mutant | hit rate 2% among 5,900 | shares compounds with MEKK3 PB1 HTS; in the data active = percent response mostly above about 71%, no sharp cut-off; inactive = mostly below about 38%;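 note: higher means compound restores mutant binding toward wildtype level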
MEKK3 confirm = MEKK3-MEK5 PB1 inhibition, single concentration confirmation; shares compounds with MEKK3 PB1 HTS; bead flow cytometry, Alexa488-MEK5 binding to MEKK3; hits give low values; binding response (% of control), % at 10 µM; hit rate 1.8% among 5,900;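 active = binding response below 72% of control, or above a set upper limit, though filed actives all read lower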;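 note: 100% = DMSO only wells and 0% = binding blocked by excess unlabeled MEK5; lower values mean stronger disruption of MEK5 binding to MEKK3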
* marks the source's active call; other numbers are inactive results; nt = not tested or not shown; [ ] = another dose, or the depositor's remark. Hits are enriched below; roughly 3.2% of the tested compounds scored in any of these assays.

SMILES | MEKK3 PB1 HTS | MEKK2 WT-MEK5 | Apaf1 inhib | Pemphigus Ab inh | UBC13 polyUb | MEKK2mut PB1 HTS | MEKK2wt confirm | MEKK2mut-MEK5 | MEKK3 confirm
O=[N+]([O-])c1cccc(S(=O)(=O)N2CCCC2)c1 | 15.0*[inhibitor] | nt | -0.8 | 131.6 | 3.0 | 90.0* | 95.0 | -2.0 | 95.0
CC(=O)Nc1cccc(NC(=O)CS(=O)(=O)c2cn(CC(=O)N(C(C)C)C(C)C)c3ccccc23)c1 | 103.0 | 107.0 | 2.4 | 109.0 | -3.8 | 4.0 | nt | nt | nt
Cc1ccc2c(c1)C(=NC1CCCCC1)c1cc3ccccc3nc1-2 | 67.0*[inhibitor] | 101.0 | nt | nt | nt | 1.0 | 107.0 | 7.0 | 105.0
COc1ccc(/C=N/NC(=O)c2[nH]c3ccc(Br)cc3c2-c2ccccc2)c(C(=O)O)c1OC | 97.0 | 91.0 | -10.6 | 95.3 | 6.7 | -5.0 | nt | nt | nt
COC(=O)C[N+](C)(C)CC#Cc1ccccc1 | 100.0 | 100.0 | -2.4 | 107.4 | 3.3 | -2.0 | nt | nt | nt
CCOC(=O)CSc1nc2nc(C)cc(C)n2n1 | 96.0 | 95.0 | -5.9 | 110.6 | -2.0 | 1.0 | nt | nt | nt
O=c1oc2ccccc2nc1/C=C(O)/C=C/c1ccc(F)cc1 | 100.0 | 94.0 | 17.5 | 110.5 | -3.0 | -1.0 | nt | nt | nt
CC(C)c1cc(C(=O)Nc2cc(Cl)ccc2O)no1 | 8.0*[inhibitor] | 13.0*[inhibitor] | -1.6 | 101.2 | 3.7 | -28.0 | 105.0 | 5.0 | 110.0
CCc1ccc2c(CN3CCN(S(=O)(=O)c4cccs4)CC3)cc(=O)oc2c1 | 135.0* | 100.0 | 22.7 | 133.2 | 6.3 | 1.0 | 92.0 | -8.0 | 98.0
COc1ccc2[nH]c3c(=O)n(N)c(C)nc3c2c1 | 136.0* | 107.0 | -3.1 | 105.0 | 5.9 | 1.0 | 104.0 | 2.0 | 105.0
N#Cc1ccc(/C=N/NC(=O)c2ccccc2F)cc1 | 115.0 | 140.0* | -2.7 | 104.4 | 5.7 | 47.0 | 101.0 | -1.0 | 102.0
O=C(O)c1ccccc1C(=O)Nc1ccccn1 | 85.0 | 89.0 | -7.2 | 103.0 | 10.7 | -6.0 | nt | nt | nt
COc1ccc2[nH]c3c(=O)n(Cc4ccc(C(=O)NCC5CCCO5)cc4)c(=S)[nH]c3c2c1 (stereo not drawn) | 128.0 | 119.0 | -18.5 | 103.8 | -1.4 | 178.0* | 102.0 | 5.0 | 103.0
COc1ccccc1CNC(=O)CSc1ccc(C)cc1 | 145.0* | 112.0 | 3.9 | 81.9 | -4.6 | 2.0 | 103.0 | 2.0 | 102.0
Cc1ccc(-c2c[n+](CC(=O)Nc3nc(-c4ccc(F)cc4)cs3)c3n2CCC3)cc1 | 109.0 | 226.0* | 29.9 | 107.3 | 15.5 | 76.0* | 199.0 | 76.0* | 115.0
C=CCc1cccc(/C=N/NC(=O)CCCNc2ccc(C)cc2)c1O | 109.0 | 248.0* | nt | 98.5 | nt | 89.0* | 104.0 | 2.0 | 103.0
O=C(Nc1ccc(Cl)cn1)c1ccc(COc2ccccc2Br)o1 | 49.0*[inhibitor] | 50.0 | 13.5 | 118.5 | 7.5 | -18.0 | 107.0 | 14.0 | 110.0
O=C(N=C1c2ccccc2CN1c1cccc(Cl)c1)c1cccnc1 | 56.0*[inhibitor] | 88.0 | -9.7 | 108.0 | 1.3 | -2.0 | 51.0 | -23.0 | 90.0
Oc1ccccc1-c1cc(-c2ccco2)[nH]n1 | 103.0 | 96.0 | 9.9 | 102.7 | -7.1 | -1.0 | nt | nt | nt
Cc1ccc(CN2CCN(/N=C/c3ccc(C(=O)O)cc3)CC2)cc1 | 93.0 | 94.0 | 7.3 | 82.4 | -2.7 | -2.0 | nt | nt | nt
O=C(CNc1ccccc1)N/N=C/c1ccc2c(c1)OCO2 | 135.0* | 104.0 | -7.3 | 87.2 | -19.9 | -1.0 | 105.0 | 5.0 | 103.0
CSCCC(NC(=O)c1ccccc1)C(=O)NCCCSc1ccccc1 (stereo not drawn) | nt | nt | 0.2 | nt | 10.0 | nt | nt | nt | nt
